# Measurements: ChEMBL document CHEMBL1821569, “Synthesis of novel 1,2,5-trisubstituted benzimidazoles as potential antitumor agents” (2011)
# Experiments:
# Assay type in all cases: functional
# EKVX = assay: Antitumor activity against human EKVX cells after 48 hrs by SRB assay
# In short: (§1)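 NCI 60-cell-line secondary screen. Cells were exposed continuously to drug for 48 h at five concentration levels (100, 10, 1.0, 0.1 and 0.01). Growth was estimated by sulforhodamine B protein staining. GI50 is the concentration giving a 50% reduction in net protein increase versus untreated control cells over the incubation. TGI (total growth inhibition) and LC50 (50% cell kill) were also derived.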
# SR = assay: Antitumor activity against human SR cells after 48 hrs by SRB assay
# In short: (§2)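 NCI 60-cell-line secondary screen. Continuous 48 h exposure at five concentration levels. Cell growth estimated by sulforhodamine B protein staining. GI50 taken as the concentration giving 50% reduction in net protein increase relative to untreated control cells over the incubation. TGI (total growth inhibition) and LC50 (50% cell kill) were also derived.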
# SK-MEL-5 = assay: Antitumor activity against human SK-MEL-5 cells after 48 hrs by SRB assay; settings: SK-MEL-5, 48 h; in short: as §1
# COLO 205 = assay: Antitumor activity against human COLO205 cells after 48 hrs by SRB assay; settings: COLO 205, 48 h; in short: as §1
# UO-31 = assay: Antitumor activity against human UO31 cells after 48 hrs by SRB assay; settings: UO-31, 48 h; in short: as §2
# A498 = assay: Antitumor activity against human A498 cells after 48 hrs by SRB assay; settings: A498, 48 h; in short: as §1
# IGROV-1 = assay: Antitumor activity against human IGROV1 cells after 48 hrs by SRB assay; settings: IGROV-1, 48 h; in short: as §1
# MDA-MB-468 = assay: Antitumor activity against human MDA-MB-468 cells after 48 hrs by SRB assay; settings: MDA-MB-468, 48 h; in short: as §1
# SF-268 = assay: Antitumor activity against human SF268 cells after 48 hrs by SRB assay; settings: SF-268, 48 h; in short: as §1
# NCI-H226 = assay: Antitumor activity against human NCI-H226 cells after 48 hrs by SRB assay; settings: NCI-H226, 48 h; in short: as §1
# SK-OV-3 = assay: Antitumor activity against human SKOV3 cells after 48 hrs by SRB assay; settings: SK-OV-3, 48 h; in short: as §1
# [1] = Antitumor activity against human Hs 578T cells after 48 hrs by SRB assay; in short: as §1
# NCI-H460 = assay: Antitumor activity against human NCI-H460 cells after 48 hrs by SRB assay; settings: NCI-H460, 48 h; in short: as §1
# OVCAR-4 = assay: Antitumor activity against human OVCAR4 cells after 48 hrs by SRB assay; settings: OVCAR-4, 48 h; in short: as §1
# NCI-H23 = assay: Antitumor activity against human NCI-H23 cells after 48 hrs by SRB assay; settings: NCI-H23, 48 h; in short: as §1
# LOX IMVI = assay: Antitumor activity against human LOXIMVI cells after 48 hrs by SRB assay; in short: as §1
# Malme-3M = assay: Antitumor activity against human MALME-3M cells after 48 hrs by SRB assay; in short: as §1
# OVCAR-8 = assay: Antitumor activity against human OVCAR8 cells after 48 hrs by SRB assay; settings: OVCAR-8, 48 h; in short: as §1
# NCI-H522 = assay: Antitumor activity against human NCI-H522 cells after 48 hrs by SRB assay; settings: NCI-H522, 48 h; in short: as §1
# RPMI-8226 = assay: Antitumor activity against human RPMI8226 cells after 48 hrs by SRB assay; settings: RPMI-8226, 48 h; in short: as §1
# TK-10 = assay: Antitumor activity against human TK10 cells after 48 hrs by SRB assay; settings: TK-10, 48 h; in short: as §2
# HCT-15 = assay: Antitumor activity against human HCT15 cells after 48 hrs by SRB assay; settings: HCT-15, 48 h; in short: as §1
# 786-0 = assay: Antitumor activity against human 786-0 cells after 48 hrs by SRB assay; settings: 786-0, 48 h; in short: as §1
# SN12C = assay: Antitumor activity against human SN12C cells after 48 hrs by SRB assay; in short: as §1
# NCI/ADR-RES = assay: Antitumor activity against human NCI/ADR-RES cells after 48 hrs by SRB assay; in short: as §1
# SK-MEL-28 = assay: Antitumor activity against human SK-MEL-28 cells after 48 hrs by SRB assay; settings: SK-MEL-28, 48 h; in short: as §1
# HL-60(TB) = assay: Antitumor activity against human HL-60(TB) cells after 48 hrs by SRB assay; settings: HL-60, 48 h
# In short: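 NCI 60-cell-line secondary screen: continuous drug exposure for 48 h at five concentration levels (100, 10, 1.0, 0.1 and 0.01). Cell growth was estimated by sulforhodamine B (SRB) protein staining. GI50 is the concentration giving a 50% reduction in net protein increase relative to untreated control cells during the incubation. TGI and LC50 were derived from the same data.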
# HCT-116 = assay: Antitumor activity against human HCT116 cells after 48 hrs by SRB assay; settings: HCT-116, 48 h; in short: as §1
# CCRF-CEM = assay: Antitumor activity against human CCRF-CEM cells after 48 hrs by SRB assay; in short: as §1
# [2] = read-out: LC50 (the source's name)
smiles,measurement,setting,value
COC(=O)c1ccc2c(c1)nc(-c1cc3ccccc3[nH]c1=O)n2-c1cc(C(C)(C)C)[nH]n1,GI50,EKVX,5.8 µM
same,LC50 (50% cell kill),EKVX,> 100 µM
same,TGI,EKVX,> 100 µM
same,GI50,SR,10 µM
same,TGI,SR,> 100 µM
same,CC50,SR; [2],> 100 µM
same,GI50,SK-MEL-5,2.3 µM
same,TGI,SK-MEL-5,> 100 µM
same,CC50,SK-MEL-5; [2],> 100 µM
same,TGI,COLO 205,> 100 µM
same,CC50,COLO 205; [2],> 100 µM
same,GI50,UO-31,0.533 µM
same,TGI,UO-31,> 100 µM
same,CC50,UO-31; [2],> 100 µM
same,GI50,A498,13.6 µM
same,TGI,A498,76.9 µM
same,CC50,A498; [2],> 100 µM
same,GI50,IGROV-1,0.965 µM
same,TGI,IGROV-1,> 100 µM
same,CC50,IGROV-1; [2],> 100 µM
same,GI50,MDA-MB-468,20.5 µM
same,TGI,MDA-MB-468,> 100 µM
same,CC50,MDA-MB-468; [2],> 100 µM
same,GI50,SF-268,2.13 µM
same,TGI,SF-268,91.9 µM
same,CC50,SF-268; [2],> 100 µM
same,GI50,NCI-H226,7 µM
same,LC50 (50% cell kill),NCI-H226,> 100 µM
same,TGI,NCI-H226,> 100 µM
same,GI50,SK-OV-3,28.5 µM
same,TGI,SK-OV-3,> 100 µM
same,CC50,SK-OV-3; [2],> 100 µM
same,GI50,[1],0.619 µM
same,TGI,[1],34.1 µM
same,CC50,[1]; [2],> 100 µM
same,GI50,NCI-H460,0.63 µM
same,TGI,NCI-H460,> 100 µM
same,CC50,NCI-H460; [2],> 100 µM
same,TGI,OVCAR-4,> 100 µM
same,CC50,OVCAR-4; [2],> 100 µM
same,GI50,NCI-H23,2.78 µM
same,LC50 (50% cell kill),NCI-H23,> 100 µM
same,TGI,NCI-H23,> 100 µM
same,GI50,LOX IMVI,1.24 µM
same,CC50,LOX IMVI; [2],> 100 µM
same,GI50,Malme-3M,2.63 µM
same,TGI,Malme-3M,> 100 µM
same,CC50,Malme-3M; [2],> 100 µM
same,GI50,OVCAR-8,1.79 µM
same,TGI,OVCAR-8,> 100 µM
same,CC50,OVCAR-8; [2],> 100 µM
same,GI50,NCI-H522,0.928 µM
same,LC50 (50% cell kill),NCI-H522,> 100 µM
same,TGI,NCI-H522,> 100 µM
same,GI50,RPMI-8226,0.167 µM
same,TGI,RPMI-8226,0.987 µM
same,CC50,RPMI-8226; [2],> 100 µM
same,GI50,TK-10,16.9 µM
same,TGI,TK-10,55.8 µM
same,CC50,TK-10; [2],> 100 µM
same,LC50 (50% cell kill),HCT-15,> 100 µM
same,TGI,HCT-15,> 100 µM
same,GI50,786-0,5.81 µM
same,TGI,786-0,> 100 µM
same,CC50,786-0; [2],> 100 µM
same,GI50,SN12C,5.61 µM
same,TGI,SN12C,> 100 µM
same,CC50,SN12C; [2],> 100 µM
same,GI50,NCI/ADR-RES,5.29 µM
same,TGI,NCI/ADR-RES,> 100 µM
same,CC50,NCI/ADR-RES; [2],> 100 µM
same,TGI,SK-MEL-28,> 100 µM
same,CC50,SK-MEL-28; [2],> 100 µM
same,GI50,HL-60(TB),0.322 µM
same,LC50,HL-60(TB),> 100 µM
same,GI50,HCT-116,1.74 µM
same,LC50,HCT-116,> 100 µM
same,TGI,HCT-116,> 100 µM
same,GI50,CCRF-CEM,0.585 µM
same,TGI,CCRF-CEM,> 100 µM
same,CC50,CCRF-CEM; [2],> 100 µM
